Entries after “also recorded” stand apart in the source; their conditions may differ. Ends that are not written are not given here.
Tests used:
TβRII = settings: read-out: Kd (binding to two copies of TβRII); approximate (~) range; cited from earlier work
[1] = molecular target: T1, TβRII-ED (residues 1-137) (Homo sapiens, UniProt P37173); assay: SPR, TβRII-ED; format: binding
How it was run: (§1)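 CM5 chip with HBS (pH 7.4) running buffer. TβRI-ED (residues 7-91), TβRII-ED (1-137) and endoglin-ED (26-586) were amine-coupled (EDC/NHS) from 20 μg/mL in 10 mM NaOAc pH 5.0 to about 3600, 1900 and 7300 RU, then blocked with ethanolamine. The protein-free reference signal was subtracted. Surfaces were regenerated with 100 mM HCl for 30 s.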

TβRI-ED [2] = settings: TGF-β alone; cited from earlier work
BMPR-IA-ED = assay: SPR, BMPR-IA-ED; format: binding, human; settings: verification of immobilized receptor activity
How it was run: (§2)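 In a separate run, recombinant human β-glycan-ED (residues 21-781), BMPR-IA-ED (Gln24-Arg152, Fc chimera) and ActRII-ED (Ser25-Pro134, Fc chimera) were amine-coupled on a CM5 chip to about 1600, 3300 and 4300 RU. Serial dilutions of peptide-bearing dendrimer in HBS, within 2.9 nM–6 μM, were injected for 5 min with 5 min dissociation at 10 μL/min. Reference subtraction and HCl regeneration were used.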

ActRII-ED = assay: SPR, ActRII-ED; format: binding, human; settings: verification of immobilized receptor activity
How it was run: as §2

TβRI-ED [3] = molecular target: T2, TβRI-ED (Homo sapiens, UniProt P36897); assay: competition ELISA; format: binding
T2 sequence (P36897 25-125): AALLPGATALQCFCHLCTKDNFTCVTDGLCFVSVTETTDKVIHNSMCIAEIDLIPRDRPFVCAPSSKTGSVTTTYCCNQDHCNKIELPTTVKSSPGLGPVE
How it was run: (§3)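 Equimolar TβRI-ED (residues 1-101, 1.0 μg) or TβRII-ED (1-137, 1.5 μg), E. coli-expressed and refolded, was coated at 4 °C for 12 h. For Kd, M13 phage clones at various concentrations were bound for 1 h at room temperature in 2% BSA/PBS/0.5% Tween 20, with BSA wells as control. For IC50, fixed phage near its apparent Kd was mixed with varying peptide. Read-out was anti-M13-HRP, then ABTS/H2O2 for 30 min and A405; mean ± SD.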

[4] = molecular target: T1, TβRII-ED (residues 1-137); assay: competition ELISA; format: binding
How it was run: as §3

[5] = molecular target: artificially dimerized TβRII-ED; settings: previous SPR studies; cited from earlier work
TβRI-ED (residues 7-91) = molecular target: T3, TβRI-ED (residues 7-91) (Homo sapiens, UniProt P36897); assay: SPR, TβRI-ED; format: binding; settings: TGF-β1 41 pM to 30 nM
T3 sequence (P36897 31-115): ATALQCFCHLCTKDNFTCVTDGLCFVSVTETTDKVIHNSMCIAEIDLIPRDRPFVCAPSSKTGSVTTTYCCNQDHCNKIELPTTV
How it was run: as §1

monomeric TβRII-ED = settings: previous SPR studies; cited from earlier work
[6] = system: TGF-β responsive SBE(CAGA)12-luciferase reporter, Mv1Lu cells; assay: Reporter gene assay, SBE; format: cell-based, mink; settings: 10 μM SB-431542; 10 pM TGF-β1
How it was run: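 Mv1Lu cells stably carrying the SBE(CAGA)12-Luc reporter were grown in DMEM with 10% FBS. About 4000 cells were plated and left to attach overnight. Medium was changed to DMEM with 0.2% FBS 4 h before treatment. Cells received TGF-β1, TGF-β1 with serial dilutions of test peptide, or peptide alone, with untreated cells as control, in triplicate. After 18-24 h, Bright-Glo luminescence was normalised to cell number by CellTiter-Glo.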

Compound: TGF-β3: TGF-β isoform 3
- Kd (TβRII): 0.005 to 0.03 nM

Compound: TGF-β: transforming growth factor β, generic wording; TGF-β1 in the authors' own experiments
- saturating concentration ([1]; binding to TβRII-ED, SPR): 10 nM
- affinity for TβRI-ED (TβRI-ED [2]): weak affinity

Compound: BMP-4: known ligand of BMPR-IA and ActRII
- binding of BMP-4 (BMPR-IA-ED): ability to bind BMP-4
- binding of BMP-4 (ActRII-ED): ability to bind BMP-4

Compound: LTGKNFPMFHRN [Pep1]
- IC50 (TβRI-ED [3]): 110 µM
- Kd (TβRI-ED [3]): ~10 µM
- IC50 [4]: 156 µM
- Kd [4]: ~10 µM

Compound: MHRMPSFLPTTL [Pep2]
- IC50 (TβRI-ED [3]): 256 µM
- Kd (TβRI-ED [3]): ~10 µM
- IC50 [4]: 274 µM
- Kd [4]: ~10 µM

Compound: TGF-β1: Recombinant human TGF-β1, disulfide-linked homodimer growth factor
- Kd [5]: ~5 pM
- binding to TβRI-ED surface (TβRI-ED (residues 7-91)): did not bind detectably; also recorded: no observable affinity
- Kd ([1]; read-out: apparent Kd, TGF-β1 41 pM to 30 nM, dose dependent SPR responses, surface a mixture of monomeric and dimeric receptor): ~1.4 nM
- Kd (monomeric TβRII-ED): ~100 nM
- Kd (TβRII): 0.005 to 0.03 nM

Compound: NC(=O)c1ccc(-c2nc(-c3ccc4c(c3)OCO4)c(-c3ccccn3)[nH]2)cc1 [SB-431542]
- inhibition of TGF-β-induced luciferase gene expression [6]: completely blocked; also recorded: inhibited TGF-β regulated luciferase gene expression

Source: PMC3064480 (Molecular bioSystems, 2010)
